Experimental data from ChEMBL document CHEMBL5257128, “Design, synthesis and biological evaluation of covalent peptidomimetic 3CL protease inhibitors containing nitrile moiety” (Bioorg Med Chem, 2023).

What was measured:
[1] = molecular target: Replicase polyprotein 1ab (Severe acute respiratory syndrome coronavirus 2, UniProt P0DTD1); test: Inhibition of full length SARS-CoV-2 3CL protease expressed in Escherichia coli BL21 (DE3) using Dacyl-KTSAVLQSGFRKME-Edans fluorogenic peptide as substrate pre-incubated for 10 mins followed by substrate addition by FRET assay
[2] = Cmax in mouse at 10 mg/kg, iv by LC-MS/MS analysis; format: ADME, organism-based; set-up: dose 10 mg/kg, route iv; details: in vivo
[3] = Tmax in mouse at 20 mg/kg, po by LC-MS/MS analysis; format: ADME, organism-based; details: in vivo
[4] = Half life in mouse at 20 mg/kg, po by LC-MS/MS analysis; format: ADME, organism-based; details: in vivo
[5] = AUClast in mouse at 10 mg/kg, iv by LC-MS/MS analysis; format: ADME, organism-based; set-up: dose 10 mg/kg, route iv; details: in vivo
[6] = Observed volume of distribution at steady state in mouse at 10 mg/kg, iv by LC-MS/MS analysis; format: ADME, organism-based; details: in vivo
[7] = Selectivity Index, ratio of CC50 for African green monkey Vero E6 cells to EC50 for antiviral activity against SARS-CoV-2 infected in African green monkey Vero E6; format: toxicity, Vero C1008; details: read-out: Ratio CC50/EC50
[8] = Cmax in mouse at 20 mg/kg, po by LC-MS/MS analysis; format: ADME, organism-based; set-up: dose 20 mg/kg, route po; details: in vivo
[9] = AUClast in mouse at 20 mg/kg, po by LC-MS/MS analysis; format: ADME, organism-based; set-up: dose 20 mg/kg, route po; details: in vivo
[10] = tested on: SARS-CoV-2; test: Antiviral activity against SARS-CoV-2 infected in African green monkey Vero E6 cells pre-incubated for 1 hr followed by viral infection measured after 2 hrs by qRT-PCR analysis; format: functional, organism-based; details: Severe acute respiratory syndrome coronavirus 2, Vero C1008
[11] = Observed MRTinfinity in mouse at 20 mg/kg, po by LC-MS/MS analysis; format: ADME, organism-based; details: in vivo
[12] = Oral bioavailability in mouse at 20 mg/kg by LC-MS/MS analysis; format: ADME, organism-based; details: in vivo
[13] = Metabolic stability in mouse liver microsomes assessed as half life in presence of NADPH incubated upto 45 mins by LC/MS analysis; format: ADME, Microsome; details: 0.75 h
Method in brief: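 Mouse liver microsomes at 0.5 mg/mL final protein in K/Mg buffer, preincubated 5 min at 37 °C. Reaction started with NADPH (6 mM stock) and sampled at 0, 5, 15, 30 and 45 min. Each sample was quenched with acetonitrile containing internal standard, centrifuged, diluted with water, and analysed by LC/MS for remaining parent.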

[14] = tested on: Vero C1008; test: Cytotoxicity against African green monkey Vero E6 cells assessed as reduction in cell viability measured after 24 hrs by CCK8 assay; format: toxicity, cell-based; details: chlorocebus sabaeus, vero c1008, 24 h
[15] = Observed AUCinfinity in mouse at 20 mg/kg, po by LC-MS/MS analysis; format: ADME, organism-based; set-up: dose 20 mg/kg, route po; details: in vivo
[16] = Metabolic stability in human liver microsomes assessed as half life in presence of NADPH incubated upto 45 mins by LC/MS analysis; format: ADME, Microsome; details: 0.75 h
Method in brief: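 Human or mouse liver microsomes, final protein 0.5 mg/mL, in K/Mg buffer. Compound was added from a 1.5 µM spiking solution containing 0.75 mg/mL microsomes, then preincubated 5 min at 37 °C. The reaction was started with NADPH (6 mM stock) and sampled at 0, 5, 15, 30 and 45 min. Samples were quenched with acetonitrile containing internal standard, centrifuged, and the supernatant analysed by LC/MS.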

[17] = Observed MRTinfinity in mouse at 10 mg/kg, iv by LC-MS/MS analysis; format: ADME, organism-based; details: in vivo
[18] = Observed AUCinfinity in mouse at 10 mg/kg, iv by LC-MS/MS analysis; format: ADME, organism-based; set-up: dose 10 mg/kg, route iv; details: in vivo
[19] = Half life in mouse at 10 mg/kg, iv by LC-MS/MS analysis; format: ADME, organism-based; details: in vivo
[20] = Tmax in mouse at 10 mg/kg, iv by LC-MS/MS analysis; format: ADME, organism-based; details: in vivo

Structure (SMILES)	IC50 [1] [nM]	Cmax [2] [ng/mL]	AUClast [5] [ng·h/mL]	Cmax [8] [ng/mL]	AUClast [9] [ng·h/mL]	EC50 [10] [nM]	MRT [11] [min]	F [12] [%]	t1/2 [13] [min]	AUC [15] [ng·h/mL]	t1/2 [16] [min]	MRT [17] [min]	AUC [18] [ng·h/mL]	Tmax [20] [min]	further results
CC(C)(C)[C@H](NC(=O)C(F)(F)F)C(=O)N1[C@@H]2CC[C@@H](C2)[C@H]1C(=O)N[C@H](C#N)C[C@@H]1CCNC1=O	54.6	–	–	–	–	–	–	–	–	–	–	–	–	–	–
CC(C)(C)[C@H](NS(=O)(=O)C(F)(F)F)C(=O)N1C[C@H]2[C@@H]([C@H]1C(=O)N[C@H](C#N)C[C@@H]1CCNC1=O)C2(C)C	22.4	10500	4118.55	2052.36	1901.84	170	48	23.09	97.89	1904.9	652.17	17.4	4120.05	4.8	Tmax [3]: 30 min; t1/2 [4]: 42.6 min; Vd ([6]; read-out: Vdss): 0.69 L/kg; selectivity ratio [7]: > 1500; CC50 [14]: > 200000 nM; t1/2 [19]: 21 min
CC(C)(C)[C@H](NS(=O)(=O)C1CC1)C(=O)N1C[C@H]2[C@@H]([C@H]1C(=O)N[C@H](C#N)C[C@@H]1CCNC1=O)C2(C)C	22.8	–	–	–	–	–	–	–	–	–	–	–	–	–	–
CC(C)(C)[C@H](NC(=O)C(F)(F)F)C(=O)N1C[C@H]2[C@@H]([C@H]1C(=O)N[C@H](C#N)C[C@@H]1CCNC1=O)C2(C)C	–	9630	3336.46	2521.64	2308.32	580	51	34.59	4.64	2311.94	37.93	23.4	3361.32	4.98	Vdss ([6]; iv, 10 mg/kg): 1.18 L/kg
CC(C)(C)[C@H](NC(=O)C(F)(F)F)C(=O)N1CC2(CC2)C[C@H]1C(=O)N[C@H](C#N)C[C@@H]1CCNC1=O	36.8	–	–	–	–	–	–	–	–	–	–	–	–	–	–
